From PubChem
Rows were chosen to be rich in hits. Some 2.9% of all compounds tested hit in one or more screens of this group.
SENP1 FRET inh = inhibitors of human SENP1 SUMO protease catalytic domain. Q9P0U3. recombinant SENP1 catalytic domain, CyPet-SUMO1-YPet FRET cleavage. inhibition, % at 10 µM. actives 0.21% (n = 360,000). AID 624204;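 active means inhibition at least 30% at 10 µM, raw YFP signal under a set limit, fluorescence ratio 0.5 to 1.5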;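 further: 0% = enzyme with DMSO and 100% = no enzyme wells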
Target sequence (Q9P0U3 419-644 limits assumed): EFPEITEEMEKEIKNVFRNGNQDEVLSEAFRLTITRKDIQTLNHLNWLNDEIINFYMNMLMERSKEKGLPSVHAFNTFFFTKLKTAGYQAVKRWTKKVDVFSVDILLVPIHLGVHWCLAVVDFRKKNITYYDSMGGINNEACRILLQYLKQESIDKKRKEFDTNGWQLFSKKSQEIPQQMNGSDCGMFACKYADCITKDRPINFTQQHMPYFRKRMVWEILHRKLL
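System: Recombinant human SENP1 catalytic domain, His6-tagged | Incubation: Enzyme reaction for 50 min at room temperature, dark | Medium: Tris pH 8 with BME, BSA, NP40 and catalase | Also added: 25 nM SUMO1 FRET substrate | Compound: 10 µM single point, 0.5% DMSO | Measured by: FRET fluorescence in CFP and YFP emission channels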
SENP6 block = SENP6 protease inhibition; Q9GZR1; Recombinant SENP6 catalytic domain, aminoluciferin luminescence; inhibition, % at 10 µM; actives 1.8% (n = 330,000);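 active means inhibition above about 50% at the single tested dose, limit read from the data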;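 further: plate controls were DMSO wells with enzyme for no effect and DMSO wells lacking enzyme for full effect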
SENP8 block-1 = blocks human SENP8 cleavage of Nedd8 substrate; inhibition, % at 20 µM; recombinant SENP8, Nedd8 substrate fluorescence; actives 0.64% (n = 360,000); in the data active means inhibition mostly above about 40%, no sharp cut-off; inactive means mostly below about 27%
Apaf1 inhib = blocks human Apaf-1 apoptosome activity | O14727 | reconstituted apoptosome caspase-3 activity, DEVD-Rh110 fluorescence | inhibition, % at 20 µM | actives 0.71% (n = 330,000) | AID 489030; active means inhibition of at least 40% at 20 µM;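 further: plate controls were DMSO wells for no effect and DEVD-CHO caspase inhibitor wells for full effect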
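Material: biochemical Apaf-1 apoptosome reconstitution. Medium: Hepes buffer, pH 7.5. Also added: cytochrome c activation, bis-DEVD rhodamine 110 substrate. Timing: 30 min compound preincubation, 50 min activation, room temperature. Measured by: rhodamine 110 fluorescence at Ex 480/Em 540 nm.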
SENP8 block-2 = blocks the human protease SENP8; inhibition, % at 10 µM; purified SENP8, Z-RLRGG-aminoluciferin cleavage, luminescence; actives 1.2% (n = 330,000); Q96LD8; in the data active means inhibition above about 50%
SENP7 block = SENP7 protease inhibition; Q9BQF6; recombinant SENP7, Z-RLRGG-aminoluciferin luminescence, 40 min; inhibition, % at 5 µM; actives 1.5% (n = 330,000);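 active means inhibition above about 50% at the single test dose, limit read from the data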;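 further: plate controls were DMSO with enzyme for no effect and no enzyme buffer wells for full effect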
Target sequence (Q9BQF6 706-1050 limits assumed): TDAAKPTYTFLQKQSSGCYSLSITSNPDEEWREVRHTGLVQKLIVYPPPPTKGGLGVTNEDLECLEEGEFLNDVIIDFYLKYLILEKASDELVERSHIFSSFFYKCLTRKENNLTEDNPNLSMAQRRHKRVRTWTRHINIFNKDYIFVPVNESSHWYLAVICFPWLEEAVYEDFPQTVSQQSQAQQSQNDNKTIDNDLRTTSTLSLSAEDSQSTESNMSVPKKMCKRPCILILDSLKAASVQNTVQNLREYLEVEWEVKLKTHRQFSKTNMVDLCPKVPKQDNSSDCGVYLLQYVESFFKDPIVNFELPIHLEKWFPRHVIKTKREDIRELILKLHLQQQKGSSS
SENP8 conf = SENP8 (human) inhibition, single concentration confirmation; purified SENP8, Nedd8-AMC/pro-Nedd8 cleavage fluorescence, 30 min; actives 15% (n = 1,400); inhibition, % at 25 µM; shares compounds with SENP8 block-1; in the data active means inhibition mostly above about 39%, no sharp cut-off; inactive means mostly below about 34%
The depositor's hits bear a star; i = inactive; / = no result shown.

SMILES	SENP1 FRET inh	SENP6 block	SENP8 block-1	Apaf1 inhib	SENP8 block-2	SENP7 block	SENP8 conf
COc1ccc(CCN2CC34C=CC(O3)C(C(=O)NCc3ccccc3Cl)C4C2=O)cc1OC (stereo unspecified)	-1	4	47*	1	2	5	16
O=c1cc(-c2ccccc2)oc2ccccc12	0	-11	43*	-1	5	-1	19
COc1ccc(-c2nc3c(C)cc(Br)cn3c2Cc2cccc(Cl)c2)cc1OC	7	/	-10	/	/	/	/
CCOc1ccc(S(=O)(=O)NCCC(=O)NCC(c2ccc(OC)cc2)N2CCOCC2)cc1 (stereo unspecified)	1	/	51*	/	/	/	-8
O=c1oc(-c2ccc([N+](=O)[O-])cc2)nc2ccccc12	3	7	11	6	-4	-19	/
CC(=O)c1ccc(-n2nnnc2SCC(=O)N2CCc3ccccc3C2)cc1	-1	/	61*	/	/	/	79*
COc1cc(NC(=O)c2cc3ccccc3o2)c(OC)cc1Br	-18	13	-122	4	-1	9	/
Nc1cc([N+](=O)[O-])cc2oc(-c3ccccc3)cc12	34*	20	36*	17	-4	13	19
COC(=O)CCC1(C(N)=O)CCC(=O)c2ccccc21 (stereo unspecified)	-6	/	4	/	/	/	/
COc1cccc(C2c3[nH]c4ccccc4c3C[C@H]3C(=O)N(c4ccccc4C(=O)NCCCN4CCOCC4)C(=O)N23)c1 (stereo partly specified)	-33	2	51*	9	-11	-7	13
COc1cc(/C=C(\CCC(=O)O)c2nc3ccccc3s2)ccc1OCC(=O)Nc1c(Cl)cccc1Cl	-8	-2	i	1	-2	2	/
CCOC(=O)c1sc(-c2ccc(F)cc2)cc1N	3	11	-228	8	-15	1	/
C[C@@H]1COc2cccc(N3CCC[C@@H]3CO)c2S(=O)(=O)N1	0	/	4	/	/	/	/
CCOc1ccc2[nH]c(=O)c(C(c3nnnn3CC3CCCO3)N3CCc4ccccc4C3)cc2c1 (stereo unspecified)	10	16	-197	27	3	15	/
CCC(C)NCCOc1ccc(C)cc1[N+](=O)[O-] (stereo unspecified)	1	/	40*	/	/	/	22
CC(=O)c1c(O)cc(O)c(C(C)=O)c1O	-2	1	45*	6	-2	2	20
CCc1nc2c(OCC=C(C)C)cccn2c1N(C)C(=O)c1ccc(OC)cc1	-1	/	43*	/	/	/	-2
O=[N+]([O-])c1cc(Cl)ccc1NCCNS(=O)(=O)c1ccccc1	8	5	43*	6	7	0	17
COc1ccc(Cl)cc1Nc1nc(Cl)nc(NCCO)n1	2	/	8	/	/	/	/
CCOc1ccc(N=C(C)c2ccccc2O)cc1	0	-20	42*	-4	-12	4	17
CN(C)S(=O)(=O)c1cccc(NC(=O)CCNC(=O)Nc2ccccc2)c1	0	-4	42*	-2	-4	5	8
COc1ccc(CN(C)C(=O)C2CSC3(C)CCC(=O)N23)cc1 (stereo unspecified)	-2	-4	14	19	-4	8	/
COC(=O)CCCC1=CC2=CC(=O)C(C)(OC(=O)c3cccs3)C(=O)C2=CN1C1CC1 (stereo unspecified)	-14	22	41*	17	14	8	63*
O=C(COc1ccccc1)N1CCN(C(=O)c2cccc(F)c2)CC1	3	-12	41*	-3	2	8	36
Fc1cccc2sc(Nc3nnc(-c4ccco4)o3)nc12	-10	42	-339	0	17	-6	/
SMILES	SENP1 FRET inh	SENP6 block	SENP8 block-1	Apaf1 inhib	SENP8 block-2	SENP7 block	SENP8 conf
O=C(COc1ccccc1Br)Nc1ccc2c(c1)OCCCO2	2	32	-3	14	-6	1	/
Cc1ccc(-n2[nH]c(C)c(/C=N/Nc3ccc([N+](=O)[O-])cc3[N+](=O)[O-])c2=O)cc1C	3	-1	40*	9	9	5	29
CC(C)n1c(/N=C/c2c[nH]c3ccccc23)nc2ccccc21	-5	1	21	13	-10	8	/
Oc1cccc(/C=N/Nc2ccc(Cl)nn2)c1	0	-14	-2	7	-20	-8	/
CC(C)[C@H]1C(=O)Nc2ccccc2N1C(=O)N[C@@H](Cc1ccccc1)C(=O)N[C@@H](C(=O)O)c1ccccc1	0	-5	44*	5	1	5	12
CC(C)C[C@H](NC(=O)N1CC(=O)Nc2ccccc21)C(=O)N[C@H](Cc1c[nH]c2ccccc12)C(=O)O	-1	0	51*	5	-11	7	5
Cc1cc2ccccn2c1C(=O)c1ccc(NN)c([N+](=O)[O-])c1	5	4	42*	8	4	5	11
O=S1(=O)N[C@H](Cc2ccccc2)COc2cccc(N3CCN(Cc4ccccc4F)CC3)c21	0	/	-4	/	/	/	/
CNC(=O)[C@@H]1CCC(=O)N1	2	-14	26	1	-10	-12	/
C=C(C)COc1ccc2c(C)c(CC(=O)N3C[C@H]4C[C@@H](C3)c3cccc(=O)n3C4)c(=O)oc2c1C	-4	-6	3	-2	3	-4	/
Nc1ccc(Cc2ccc(N)c(O)c2)cc1O	-78	/	48*	/	/	/	12
c1ccc2sc(NCC3CCCO3)nc2c1 (stereo unspecified)	2	2	10	4	0	13	/
COc1ccccc1Cn1nnc2c(=O)[nH]c(C3CCN(C(=O)c4ccc(F)cc4)CC3)nc21	0	8	53*	7	2	-1	8
CCCS(=O)(=O)NC(=O)C1(C)CCN(C(=O)c2cc(-c3cccs3)oc2C)C1 (stereo unspecified)	1	/	-16	/	/	/	/
CN(C)c1ccc2nsnc2c1[N+](=O)[O-]	4	-13	43*	0	2	-2	2
COc1ccc(NC(=O)C2(C)Cc3c(-c4ccc5c(c4)OCO5)ccnc3O2)cc1OC (stereo unspecified)	0	/	7	/	/	/	/
CC(C)[C@H](Nc1ccc(C(F)(F)F)cc1[N+](=O)[O-])C(=O)O	4	-10	41*	-1	2	5	22
COc1ccccc1NC1=C(Cl)C(=O)N(c2ccccc2)C1=O	3	1	34	23	0	-2	/
O=[N+]([O-])c1ccc(N2CCN(S(=O)(=O)c3ccccc3)CC2)cc1NCc1cccnc1	6	0	50*	16	-4	-6	14
